ChEMBL document CHEMBL5303300, “EUbOPEN Chemogenomics Library - Multiplex” (2023)
Values joined by “and” are separate entries in the source; they are usually repeats but may differ in a detail not shown here. Equal entries are not always repeated.

Assays:
[1] = test system: Fibroblast; assay: Multiplex assay against human fibroblast; type: toxicity, cell-based; details: number of replicates 2
Method in brief: (§1)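 Phenotypes for tubulin, mitochondrial mass and membrane permeability are expressed as per cents of healthy-nucleus cells. Cells were stained live at seeding with Hoechst33342, BioTracker Green Microtubule Cytoskeleton Dye, MitoTracker Red and Annexin V Alexa Fluor 680, then imaged after compound addition on a CQ1 microscope at 37°C and 5% CO2. Machine-learning gating in CellPathfinder separated Hoechst high-intensity objects from normal cells, divided normal cells by nuclear state (healthy, pyknosed, fragmented) and divided pyknosed cells into mitotic or apoptotic.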

[2] = test system: U2OS; assay: Multiplex assay against U2OS; type: toxicity, cell-based; details: human, number of replicates 2; method in brief: as §1
[3] = 12 h, 1 µM, compound concentration 1 uM
[4] = 12 h, 10 µM, compound concentration 10 uM
[5] = 24 h, 1 µM, compound concentration 1 uM
[6] = 24 h, 10 µM, compound concentration 10 uM
[7] = 48 h, 1 µM, compound concentration 1 uM
[8] = 48 h, 10 µM, compound concentration 10 uM

CCC(=O)O[C@@H](OP(=O)(CCCCc1ccccc1)CC(=O)N1C[C@H](C2CCCCC2)C[C@H]1C(=O)[O-])C(C)C.[Na+] (stereo not given in full)
Population Apoptotic (%) [1, 3]: 42% and 43% | Population Fragmented Nuclei (%) [1, 3]: 7% and 8% | Population Healthy Nuclei (%) [1, 3]: 69% and 71% | Population Hoechst High Intensity Objects (%) [1, 3]: 0% | Population Membrane Permeable-Phenotype (%) [1, 3]: 9% and 2% | Population Mitochondria Different-Phenotype (%) [1, 3]: 0% and 2% | Population Mitotic Cells (%) [1, 3]: 57% and 56% | Population Normal (%) [1, 3]: 99% | Population Pyknosed Nuclei (%) [1, 3]: 22% and 19% | Population Tubulin-Different-Phenotype (%) [1, 3]: 11% and 9% | Total Cell Count [1, 3]: 189 and 198 | Population Fragmented Nuclei (%) [1, 4]: 6% and 13% | Population Healthy Nuclei (%) [1, 4]: 76% and 70% | Population Hoechst High Intensity Objects (%) [1, 4]: 0% | Population Membrane Permeable-Phenotype (%) [1, 4]: 5% and 2% | Population Mitochondria Different-Phenotype (%) [1, 4]: 0% | Population Mitotic Cells (%) [1, 4]: 45% and 82% | Population Normal (%) [1, 4]: 100% | Population Pyknosed Nuclei (%) [1, 4]: 16% and 15% | Population Tubulin-Different-Phenotype (%) [1, 4]: 10% and 5% | Total Cell Count [1, 4]: 207 and 226 | Population Apoptotic (%) [1, 5]: 50% and 45% | Population Fragmented Nuclei (%) [1, 5]: 6% and 14% | Population Healthy Nuclei (%) [1, 5]: 73% and 64% | Population Hoechst High Intensity Objects (%) [1, 5]: 0% | Population Membrane Permeable-Phenotype (%) [1, 5]: 3% and 6% | Population Mitochondria Different-Phenotype (%) [1, 5]: 0% and 2% | Population Mitotic Cells (%) [1, 5]: 50% and 54% | Population Normal (%) [1, 5]: 100% | Population Pyknosed Nuclei (%) [1, 5]: 20% | Population Tubulin-Different-Phenotype (%) [1, 5]: 9% and 10% | Total Cell Count [1, 5]: 178 and 215 | Population Apoptotic (%) [1, 6]: 41% and 50% | Population Fragmented Nuclei (%) [1, 6]: 8% and 14% | Population Healthy Nuclei (%) [1, 6]: 76% and 74% | Population Hoechst High Intensity Objects (%) [1, 6]: 0% | Population Membrane Permeable-Phenotype (%) [1, 6]: 5% and 1% | Population Mitochondria Different-Phenotype (%) [1, 6]: 0% | Population Mitotic Cells (%) [1, 6]: 58% and 50% | Population Normal (%) [1, 6]: 99% and 100% | Population Pyknosed Nuclei (%) [1, 6]: 15% and 11% | Population Tubulin-Different-Phenotype (%) [1, 6]: 11% and 3% | Total Cell Count [1, 6]: 223 and 221 | Population Apoptotic (%) [1, 7]: 68% and 61% | Population Fragmented Nuclei (%) [1, 7]: 11% and 15% | Population Healthy Nuclei (%) [1, 7]: 67% and 68% | Population Hoechst High Intensity Objects (%) [1, 7]: 0% | Population Membrane Permeable-Phenotype (%) [1, 7]: 5% and 11% | Population Mitochondria Different-Phenotype (%) [1, 7]: 0% and 1% | Population Mitotic Cells (%) [1, 7]: 31% and 38% | Population Normal (%) [1, 7]: 100% | Population Pyknosed Nuclei (%) [1, 7]: 20% and 16% | Population Tubulin-Different-Phenotype (%) [1, 7]: 8% | Total Cell Count [1, 7]: 183 and 213 | Population Apoptotic (%) [1, 8]: 45% and 48% | Population Fragmented Nuclei (%) [1, 8]: 9% and 16% | Population Healthy Nuclei (%) [1, 8]: 75% and 72% | Population Hoechst High Intensity Objects (%) [1, 8]: 0% | Population Membrane Permeable-Phenotype (%) [1, 8]: 4% and 1% | Population Mitochondria Different-Phenotype (%) [1, 8]: 0% | Population Mitotic Cells (%) [1, 8]: 54% and 52% | Population Normal (%) [1, 8]: 99% and 100% | Population Pyknosed Nuclei (%) [1, 8]: 14% and 10% | Population Tubulin-Different-Phenotype (%) [1, 8]: 6% and 1% | Total Cell Count [1, 8]: 222 and 228 | Population Apoptotic (%) [2, 3]: 33% and 87% | Population Healthy Nuclei (%) [2, 3]: 60% and 83% | Population Hoechst High Intensity Objects (%) [2, 3]: 0% | Population Membrane Permeable-Phenotype (%) [2, 3]: 0% and 1% | Population Mitochondria Different-Phenotype (%) [2, 3]: 0% | Population Normal (%) [2, 3]: 100% | Population Pyknosed Nuclei (%) [2, 3]: 6% and 12% | Population Tubulin-Different-Phenotype (%) [2, 3]: 80% and 82% | Population Apoptotic (%) [2, 4]: 100% and 40% | Population Healthy Nuclei (%) [2, 4]: 53% and 87% | Population Hoechst High Intensity Objects (%) [2, 4]: 0% | Population Membrane Permeable-Phenotype (%) [2, 4]: 7% and 0% | Population Mitochondria Different-Phenotype (%) [2, 4]: 7% and 0% | Population Normal (%) [2, 4]: 100% | Population Pyknosed Nuclei (%) [2, 4]: 7% | Population Tubulin-Different-Phenotype (%) [2, 4]: 78% and 80% | Population Apoptotic (%) [2, 5]: 40% and 80% | Population Healthy Nuclei (%) [2, 5]: 61% and 87% | Population Hoechst High Intensity Objects (%) [2, 5]: 0% | Population Membrane Permeable-Phenotype (%) [2, 5]: 0% | Population Mitochondria Different-Phenotype (%) [2, 5]: 0% | Population Normal (%) [2, 5]: 100% and 99% | Population Pyknosed Nuclei (%) [2, 5]: 8% | Population Tubulin-Different-Phenotype (%) [2, 5]: 80% and 86% | Population Apoptotic (%) [2, 6]: 80% and 41%
